# Rows were chosen to be rich in hits. Some 1.8% of all compounds tested hit in one or more screens of this group.
# NPY-Y1 antag – blocks the human neuropeptide Y Y1 receptor. HEK293-CNG Y1 cells, membrane potential fluorescence; NPY at EC95, then isoproterenol. inhibition, % at 3.6 µM. P25929. hit rate 1% among 200,000;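 active = inhibition above the campaign mean inhibition of all tested compounds plus 3 SD, cut at about 20% in these data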;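 also: 0% = DMSO wells given NPY plus isoproterenol and 100% = isoproterenol alone without NPY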
#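 Assay system: HEK293 Y1/CNG channel cell line; Doses: single compound dose of 3.6 µM, 0.4% DMSO; Timing: dye 3 h, compound 60 min room temperature, stimulation 45 min; Technique: Membrane-potential fluorescent dye readout; Measure: % inhibition of NPY effect.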
# NPY-Y2 PAM-ag – potentiates or activates human NPY-Y2 receptor. P49146. hit rate 0.45% among 220,000. activation, % at 3.6 µM. cells expressing NPY-Y2, potentiator/agonist read-out; in the data active = activation above about 27%;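 also: cells stimulated with NPY near EC25 plus isoproterenol at EC100; 0% = vehicle plus submaximal agonist and 100% = vehicle plus saturating agonist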
# Target sequence (P49146 whole entry, looked up): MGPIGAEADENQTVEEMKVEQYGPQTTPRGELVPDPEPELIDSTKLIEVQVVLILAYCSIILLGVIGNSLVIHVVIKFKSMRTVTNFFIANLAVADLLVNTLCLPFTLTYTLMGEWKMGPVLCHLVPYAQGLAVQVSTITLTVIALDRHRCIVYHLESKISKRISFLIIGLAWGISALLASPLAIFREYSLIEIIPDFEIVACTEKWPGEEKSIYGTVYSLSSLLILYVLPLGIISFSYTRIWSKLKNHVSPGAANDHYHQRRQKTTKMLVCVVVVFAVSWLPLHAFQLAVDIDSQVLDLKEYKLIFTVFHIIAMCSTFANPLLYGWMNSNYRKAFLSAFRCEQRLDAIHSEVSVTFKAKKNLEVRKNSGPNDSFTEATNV
# NPY1 pot ag – human NPY-Y1 potentiation or agonism, primary screen; P25929; AID 1304; hit rate 0.37% among 220,000; NPY-Y1 expressing cells, potentiator/agonist activation; activation, % at 3.6 µM; in the data active = activation above about 33%, passing the limit was not always enough;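 also: cells stimulated with NPY at EC10 then isoproterenol at EC100; 0% = low agonist plus stimulus and 100% = saturating agonist plus stimulus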
# NPY-Y2 antag – blocks the human neuropeptide Y Y2 receptor | NPY-Y2 expressing cells, antagonist mode | inhibition, % at 2.7 µM | hit rate 0.99% among 140,000 | AID 793; in the data active = inhibition above about 17%;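 also: 0% = vehicle with agonist challenge and 100% = reference antagonist with challenge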
# * = called active by the depositor; . = not tested or not shown.
SMILES,NPY-Y1 antag,NPY-Y2 PAM-ag,NPY1 pot ag,NPY-Y2 antag
CNC(=S)NNC(=O)c1cc(C(C)(C)C)nn1Cc1ccc(F)cc1,.,3.3,-6.7,.
COCCn1c(=N)c(C(=O)NCc2ccco2)cc2c(=O)n3ccccc3nc21,9.5,8.0,13.4,9.1
O=S(=O)(NC1=NCCCCC1)c1ccc(Cl)cc1,-1.2,-15.6,-6.0,.
COc1ccc(/C=N/N2CCOCC2)cc1Cn1cc([N+](=O)[O-])cn1,.,-16.4,10.2,.
OCC(O)CN1CCCC1 (stereo unspecified),.,-5.4,23.8,.
CCCC(c1nnnn1Cc1ccco1)N1CCN(c2ccccc2)CC1 (stereo unspecified),4.1,-13.3,6.0,.
CCOC(=O)c1cc(C#N)c(Nc2ccc(C)cc2)nc1C(F)(F)F,.,-6.7,-40.7,.
N#Cc1nc(-c2ccco2)oc1N1CCCC1,-6.0,-7.6,-6.9,7.5
C=CCOc1ccc2ccccc2c1CNCCCN1CCOCC1,20.8*,-18.4,-19.5,20.1*
O=C1NC(=NCc2ccccc2)S/C1=C\c1ccccc1,3.6,-4.8,-21.0,1.3
O=C(NC1CCCCC1)C(c1ccco1)N(Cc1cccs1)C(=O)Cn1nnc2ccccc21 (stereo unspecified),51.0*,0.4,-36.7,42.0*
O=C1CCC(/C=C/c2ccccc2)=NN1Cc1ccccc1,10.4,-19.4,-20.4,.
CN(C(=O)c1ccc(C#N)cc1)c1nnc(-c2cnccn2)s1,.,0.2,-16.1,.
COc1ccc2c(c1)c(CC(=O)Nc1ccccc1OC)c(C)n2C(=O)c1ccc(Cl)cc1,20.2*,-12.5,-26.9,18.2*
COc1cccc(OCC(O)CN2CCOCC2)c1 (stereo unspecified),-6.1,44.8*,59.8*,1.9
O=C(CNCC1CCCO1)Nc1ccccc1N1CCOCC1 (stereo unspecified),-1.4,3.4,41.8*,2.0
O=C(NCc1ccccc1)C(c1ccccc1)N(Cc1ccc2c(c1)OCO2)C(=O)Cc1cccs1 (stereo unspecified),6.2,2.9,5.9,5.8
Cc1[nH]nc2c1C(c1ccc(N(C)C)cc1)C1=C(CC(C)(C)CC1=O)N2 (stereo unspecified),20.5*,-22.4,-2.3,.
CC(C)CCNCC(O)CON=C1c2ccccc2-c2ccccc21 (stereo unspecified),2.0,44.5*,45.0*,.
COc1ccc2c(c1)CCc1c-2n[nH]c1C(=O)O,-4.7,39.8*,32.2,-3.0
Cc1cccc(C)c1Nc1c(-c2ccsc2)nc2ncccn12,-7.4,58.9*,45.9*,-2.5
Oc1[nH]c(N=C2N=c3ccccc3=N2)c2ccccc12,.,-15.0,-1.5,.
CC(C)(C)CC(C)(C)NCC(O)COc1c(F)cc(Br)cc1F (stereo unspecified),6.8,6.1,-21.3,5.2
Cc1cccn2c(CNCC3(c4ccccc4)CCCC3)c(C(=O)N3CCOCC3)nc12,20.3*,11.8,8.4,.
CCc1ccc2c(CN3CCc4ccccc43)cc(=O)oc2c1,21.9*,-9.2,-2.4,22.5*
SMILES,NPY-Y1 antag,NPY-Y2 PAM-ag,NPY1 pot ag,NPY-Y2 antag
COc1ccc(-c2nc(NC(=O)C3=NN(c4cccc(C)c4)C(=O)CC3)sc2C)cc1,5.8,-9.7,-1.9,.
O=C(c1cnccn1)N1CCc2c([nH]c3ccccc23)C1c1cccc(Cl)c1 (stereo unspecified),6.0,11.0,11.4,.
CCOC(=O)c1c(-c2ccccc2)oc2ccc(O)c(CN(C)C)c12,22.4*,-35.4,-49.4,25.1*
CC(C)NCC(O)COc1cccc2[nH]ccc12 (stereo unspecified),-15.0,105.7*,113.3*,.
Cc1ccccc1N1CCN(CCCN2C(=O)CC(=C(c3ccccc3)c3ccccc3)C2=O)CC1,-19.3,99.1*,105.3*,4.3
Cc1cc(C)c(OCC(O)CNC(C)(C)C)c(C)c1 (stereo unspecified),-9.3,87.2*,83.6*,.
COc1ccc(Cc2nnc(NC(=O)CSc3ccc(C)cc3)s2)cc1OC,21.5*,-20.0,-10.3,9.1
CCCCc1ccc(NC(=O)CSC2=C(C#N)C(c3ccco3)C3=C(CCCC3=O)N2)cc1 (stereo unspecified),-13.7,98.4*,98.7*,-1.5
CC(NC(=O)CN(c1cccc(C(F)(F)F)c1)S(=O)(=O)c1ccc(Cl)c([N+](=O)[O-])c1)c1ccccc1 (stereo unspecified),-8.9,50.3*,74.5*,-1.5
CC(=O)Nc1ccc(NS(=O)(=O)c2cc(Cl)ccc2Cl)cc1,.,-12.4,-10.2,.
COc1ccc(C(c2c[nH]c3ccccc23)c2c[nH]c3ccccc23)cc1O,-7.6,38.5*,32.4*,-3.7
CC(=O)Nc1cccc(OCCCNC(=O)C2CCC2)c1,.,9.2,-28.3,.
COc1cccc(Nc2nc3ccccc3nc2NS(=O)(=O)c2cccs2)c1,-5.7,42.8*,78.0*,-1.6
CCN(CC)C(=O)CSc1nc2c(sc(=S)n2-c2ccccc2)c(=O)[nH]1,-1.3,1.5,18.8,.
Cc1c(CN(C)C)c2c(n1C)C(=O)c1ccc(Br)cc1-2,0.7,-2.7,12.8,1.4
Cc1ccccc1C([O-])=Nc1ccc[n+](-c2nc3ccccc3nc2NS(=O)(=O)c2ccccc2)c1,.,21.6,7.2,.
CCCC(c1nnnn1C(C)(C)C)N1CCN(c2ccccc2)CC1 (stereo unspecified),21.1*,-1.4,15.4,.
CCOC(=O)c1nn(-c2ccccc2)c(C#N)c1N,-6.6,-5.8,-13.6,.
CC(C)(C)c1ccc(S(=O)(=O)N2CCN(c3ncccn3)CC2)cc1,-2.1,8.6,-2.6,.
CCN1C(=O)C(CC(=O)Nc2c(C)cccc2C)Nc2cc(S(=O)(=O)N(C)C)ccc21 (stereo unspecified),-4.4,2.2,-6.1,.
N=C1C(c2ccccc2)=C(O)CN1c1cccc(S(=O)(=O)N2CCOCC2)c1,.,-0.9,-6.5,.
O=C(NC1CCCCC1)C(c1ccccc1)N(Cc1ccco1)C(=O)Cn1cnc2ccccc21 (stereo unspecified),78.4*,-97.0,-129.6,55.3*
O=C(Nc1ccc(F)cc1)c1nn(-c2ccccc2)c(=O)cc1Cl,-11.0,53.1*,63.1*,.
CN(c1ccccc1C(=O)NC1CCCCC1)S(=O)(=O)c1ccccc1,20.2*,-16.5,-5.1,.
COc1ccc(NC(=O)O/N=C2/CCCc3ccc(OC)cc32)cc1,3.4,-4.4,98.5*,4.6
Cc1ccc(SC(=O)c2c(C)noc2-c2cc(C)on2)cc1,.,-12.2,18.8,.
COc1ccc(N(CCC#N)C(=O)/C(C#N)=C\c2cccs2)cc1,.,-2.6,17.6,.
CC(C)NCC(O)c1ccc(NS(C)(=O)=O)cc1 (stereo unspecified),-14.5,77.6,95.7*,.
O=C(NC1CCCC1)C(c1ccsc1)N(Cc1ccco1)C(=O)Cc1cccs1 (stereo unspecified),61.9*,-32.3,-35.0,38.0*
O=C(O)c1cc(C(F)(F)F)nc2c(C(F)(F)F)cccc12,14.1,-11.5,-24.9,.

# Assay outcomes from PubChem BioAssay.
